# Test system: HEK-293T
# Assay: Multiplex assay against HEK293T;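 for Population Tubulin-Different-Phenotype (%): share of the cells with healthy nuclei that show this phenotype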
# Type: toxicity, cell-based
# Conditions: human
# How it was run: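 Compound was added to live cells that had been stained at seeding with Hoechst33342, BioTracker Green Microtubule Cytoskeleton Dye, MitoTracker Red and Annexin V Alexa Fluor 680, and imaging followed on a CQ1 microscope at 37°C and 5% CO2. CellPathfinder machine-learning gating divided cells into Hoechst high-intensity objects or normal cells, normal cells into healthy, pyknosed or fragmented nuclei, and pyknosed cells into mitotic or apoptotic. Tubulin, mitochondrial-mass and membrane-permeability phenotypes are per cents of healthy-nucleus cells.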
# [1] = 12 h, 1 µM, compound concentration 1 uM, replicate 1
# [2] = 12 h, 1 µM, compound concentration 1 uM, replicate 2
# [3] = 12 h, 10 µM, compound concentration 10 uM, replicate 1
# [4] = 12 h, 10 µM, compound concentration 10 uM, replicate 2
# [5] = 24 h, 1 µM, compound concentration 1 uM, replicate 1
# [6] = 24 h, 1 µM, compound concentration 1 uM, replicate 2
# [7] = 24 h, 10 µM, compound concentration 10 uM, replicate 1
# [8] = 24 h, 10 µM, compound concentration 10 uM, replicate 2
# [9] = 48 h, 1 µM, compound concentration 1 uM, replicate 1
# [10] = 48 h, 1 µM, compound concentration 1 uM, replicate 2
# [11] = 48 h, 10 µM, compound concentration 10 uM, replicate 1
# [12] = 48 h, 10 µM, compound concentration 10 uM, replicate 2
compound,measurement,setting,value
OC1(c2ccc(Cl)cc2)CCN(Cc2c[nH]c3ccccc23)CC1,Population Apoptotic (%),[1],51%
same,Population Fragmented Nuclei (%),[1],20%
same,Population Healthy Nuclei (%),[1],14%
same,Population Hoechst High Intensity Objects (%),[1],15%
same,Population Membrane Permeable-Phenotype (%),[1],4%
same,Population Mitochondria Different-Phenotype (%),[1],63%
same,Population Mitotic Cells (%),[1],48%
same,Population Normal (%),[1],84%
same,Population Pyknosed Nuclei (%),[1],65%
same,Population Tubulin-Different-Phenotype (%),[1],45%
same,Total Cell Count,[1],177
same,Population Apoptotic (%),[2],18%
same,Population Fragmented Nuclei (%),[2],6%
same,Population Healthy Nuclei (%),[2],29%
same,Population Hoechst High Intensity Objects (%),[2],6%
same,Population Membrane Permeable-Phenotype (%),[2],7%
same,Population Mitochondria Different-Phenotype (%),[2],34%
same,Population Mitotic Cells (%),[2],81%
same,Population Normal (%),[2],93%
same,Population Pyknosed Nuclei (%),[2],63%
same,Population Tubulin-Different-Phenotype (%),[2],42%
same,Total Cell Count,[2],136
same,Population Apoptotic (%),[3],70%
same,Population Fragmented Nuclei (%),[3],11%
same,Population Healthy Nuclei (%),[3],11%
same,Population Hoechst High Intensity Objects (%),[3],15%
same,Population Membrane Permeable-Phenotype (%),[3],7%
same,Population Mitochondria Different-Phenotype (%),[3],100%
same,Population Mitotic Cells (%),[3],29%
same,Population Normal (%),[3],84%
same,Population Pyknosed Nuclei (%),[3],77%
same,Population Tubulin-Different-Phenotype (%),[3],92%
same,Total Cell Count,[3],275
same,Population Apoptotic (%),[4],63%
same,Population Fragmented Nuclei (%),[4],5%
same,Population Healthy Nuclei (%),[4],14%
same,Population Hoechst High Intensity Objects (%),[4],9%
same,Population Membrane Permeable-Phenotype (%),[4],17%
same,Population Mitochondria Different-Phenotype (%),[4],89%
same,Population Mitotic Cells (%),[4],36%
same,Population Normal (%),[4],90%
same,Population Pyknosed Nuclei (%),[4],80%
same,Population Tubulin-Different-Phenotype (%),[4],86%
same,Total Cell Count,[4],223
same,Population Apoptotic (%),[5],50%
same,Population Fragmented Nuclei (%),[5],22%
same,Population Healthy Nuclei (%),[5],30%
same,Population Hoechst High Intensity Objects (%),[5],16%
same,Population Membrane Permeable-Phenotype (%),[5],3%
same,Population Mitochondria Different-Phenotype (%),[5],70%
same,Population Mitotic Cells (%),[5],49%
same,Population Normal (%),[5],83%
same,Population Pyknosed Nuclei (%),[5],46%
same,Population Tubulin-Different-Phenotype (%),[5],42%
same,Total Cell Count,[5],210
same,Population Apoptotic (%),[6],27%
same,Population Fragmented Nuclei (%),[6],6%
same,Population Healthy Nuclei (%),[6],52%
same,Population Hoechst High Intensity Objects (%),[6],5%
same,Population Membrane Permeable-Phenotype (%),[6],8%
same,Population Mitochondria Different-Phenotype (%),[6],30%
same,Population Mitotic Cells (%),[6],72%
same,Population Normal (%),[6],94%
same,Population Pyknosed Nuclei (%),[6],40%
same,Population Tubulin-Different-Phenotype (%),[6],50%
same,Total Cell Count,[6],171
same,Population Apoptotic (%),[7],76%
same,Population Fragmented Nuclei (%),[7],14%
same,Population Healthy Nuclei (%),[7],3%
same,Population Hoechst High Intensity Objects (%),[7],16%
same,Population Membrane Permeable-Phenotype (%),[7],0%
same,Population Mitochondria Different-Phenotype (%),[7],100%
same,Population Mitotic Cells (%),[7],23%
same,Population Normal (%),[7],83%
same,Population Pyknosed Nuclei (%),[7],81%
same,Population Tubulin-Different-Phenotype (%),[7],100%
same,Total Cell Count,[7],282
same,Population Apoptotic (%),[8],89%
same,Population Fragmented Nuclei (%),[8],5%
same,Population Healthy Nuclei (%),[8],8%
same,Population Hoechst High Intensity Objects (%),[8],8%
same,Population Membrane Permeable-Phenotype (%),[8],15%
same,Population Mitochondria Different-Phenotype (%),[8],73%
same,Population Mitotic Cells (%),[8],10%
same,Population Normal (%),[8],91%
same,Population Pyknosed Nuclei (%),[8],85%
same,Population Tubulin-Different-Phenotype (%),[8],84%
same,Total Cell Count,[8],238
same,Population Apoptotic (%),[9],58%
same,Population Fragmented Nuclei (%),[9],19%
same,Population Healthy Nuclei (%),[9],53%
same,Population Hoechst High Intensity Objects (%),[9],13%
same,Population Mitochondria Different-Phenotype (%),[9],41%
same,Population Mitotic Cells (%),[9],41%
same,Population Normal (%),[9],86%
same,Population Pyknosed Nuclei (%),[9],26%
same,Population Tubulin-Different-Phenotype (%),[9],31%
same,Total Cell Count,[9],247
same,Population Apoptotic (%),[10],7%
same,Population Fragmented Nuclei (%),[10],7%
same,Population Healthy Nuclei (%),[10],70%
same,Population Hoechst High Intensity Objects (%),[10],2%
same,Population Membrane Permeable-Phenotype (%),[10],6%
same,Population Mitochondria Different-Phenotype (%),[10],15%
same,Population Mitotic Cells (%),[10],92%
same,Population Normal (%),[10],97%
same,Population Pyknosed Nuclei (%),[10],22%
same,Population Tubulin-Different-Phenotype (%),[10],39%
same,Total Cell Count,[10],264
same,Population Apoptotic (%),[11],71%
same,Population Fragmented Nuclei (%),[11],22%
same,Population Healthy Nuclei (%),[11],0%
same,Population Hoechst High Intensity Objects (%),[11],18%
same,Population Membrane Permeable-Phenotype (%),[11],0%
same,Population Mitochondria Different-Phenotype (%),[11],100%
same,Population Mitotic Cells (%),[11],28%
same,Population Normal (%),[11],81%
same,Population Pyknosed Nuclei (%),[11],77%
same,Population Tubulin-Different-Phenotype (%),[11],100%
same,Total Cell Count,[11],295
same,Population Apoptotic (%),[12],89%
same,Population Fragmented Nuclei (%),[12],19%
same,Population Healthy Nuclei (%),[12],19%
same,Population Hoechst High Intensity Objects (%),[12],4%
same,Population Membrane Permeable-Phenotype (%),[12],4%
same,Population Mitochondria Different-Phenotype (%),[12],71%
same,Population Mitotic Cells (%),[12],10%
same,Population Normal (%),[12],95%
same,Population Pyknosed Nuclei (%),[12],60%
same,Population Tubulin-Different-Phenotype (%),[12],95%
same,Total Cell Count,[12],224

# From ChEMBL document CHEMBL4689842, “EUbOPEN Chemogenomics Library wave 1” (2021)
